Screening results (PubChem)
In the library only some 1.5% were active in any assay of this set; here they are far more common.
Cneo AK release – Cryptococcus neoformans cell lysis inducers, primary screen, AK release luminescence, single concentration. lysis activity, % at 15 µM. C. neoformans lysis, adenylate kinase release luminescence, 4 h; normalised: neutral wells 0, clomiphene wells 100. 360,000 compounds, 0.2% hits;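 active = mean lysis activity across replicates of at least 80%, whatever share of replicates individually reach that level; inactive = mean lysis activity below 80%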
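Test system: log-phase Cryptococcus neoformans yeast cells. Input: 5 × 10^6 yeast cells/mL. Medium: fresh YPD growth medium. Doses: single dose. Incubation: static 4 h at 37 °C with compound, 1 h detection. Measured by: luminescent adenylate kinase detection reagent. Read-out: signal increase indicating cell lysis. Benchmarks: Clomiphene.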
Mot1-301 SUMO – yeast Mot1-301 growth rescue at high temperature, primary screen, SUMOylation pathway inhibitor project, S. cerevisiae, ATP luminescence, 38.5C; 320,000 compounds, 1% hits; S. cerevisiae Mot1-301 growth rescue; percent above DMSO median, 100 means doubled; growth rescue, % at 18.8 µM;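 active = every valid replicate shows activation above 250% relative to neutral control wells; inactive = the rest, any valid replicate at or below 250%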
C2C12 statin – suppressors of statin myotoxicity in C2C12 myotubes, primary screen, cell-based, single point, plate reader; C2C12 myotubes + simvastatin, ATP luminescence, 48 h; scaled: DMSO 0, geranylgeraniol control 100; rescue of ATP level, % at 7.49 µM; 330,000 compounds, 0.78% hits; AID 602340, 2012;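 active = mean ATP rescue above about 67%, or every replicate alone reaching that limit, limit read from the data, passing the limit was not always enough; inconclusive = no clear call, values can overlap the other calls; inactive = mean under the limit and some replicate under it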;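 note: myotubes were challenged with 10 µM simvastatin during compound exposure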
A number is an active result; - = inactive; ? = inconclusive; . = not tested or not shown.

SMILES	Cneo AK release	Mot1-301 SUMO	C2C12 statin
CC1(OC(=O)CCc2ccccc2)C(=O)C=C2C=C(c3ccc(C#N)cc3)N(c3ccccc3)C=C2C1=O (configuration not stated)	-	-	-
Cn1c(SCC(=O)N2CCOCC2)nnc1-c1ccco1	-	352.7	-
CCNC(=O)/C(C#N)=C/c1c(N2CCN(c3ccccc3)CC2)nc2ccccn2c1=O	-	-	-
COCCCn1c2nc3ccccc3nc2c2c(=O)n(Cc3cccs3)cnc21	.	-	.
Cc1cccc(C)c1-n1c(C)cc(/C=N\Nc2ccc([N+](=O)[O-])cn2)c1C	-	-	163.3
COc1ccc(S(=O)(=O)N[C@H]2C=C[C@@H](CC(=O)N3CCN(c4ccccc4)CC3)O[C@H]2CO)cc1	-	.	-
CCOc1cccc(C2C(C(=O)c3ccc(C)o3)=C(O)C(=O)N2Cc2ccncc2)c1 (configuration not stated)	-	-	.
C[C@H](CO)N1C[C@H](C)[C@@H](CN(C)C(=O)Nc2ccc3c(c2)OCO3)Oc2ccc(NC(=O)Nc3cccc4ccccc34)cc2CC1=O	-	.	-
O=C(NC(=S)NCCN1CCOCC1)c1ccc(Cl)cc1Cl	-	-	89.2
Cc1cccc(C)c1NC(=S)NC(=O)CCc1ccccc1	-	-	-
CCN(c1ccccc1)S(=O)(=O)c1csc(C(N)=O)c1	-	-	-
C=CCCCCCCCCc1nc(=S)[nH][nH]1	-	-	148
CS(=O)(=O)N1CCC(C(=O)N2CCN(c3ccccc3F)CC2)CC1	.	310	.
Cc1noc(C)c1S(=O)(=O)N(C)C[C@H]1OCCCC[C@@H](C)Oc2ccc(NC(=O)CCCCCC(=O)Nc3ccccc3N)cc2C(=O)N([C@@H](C)CO)C[C@@H]1C	97	.	.
O=C1c2ccccc2C(=O)N1CCCn1ccnc1	-	-	-
CCOC(=O)c1[nH]c(C)c(C(=O)NCC2CCCO2)c1C (configuration not stated)	-	-	74.7
Cc1cnc(C(=O)Nc2nccs2)cn1	-	-	100.6
C/C=C/c1cnc2c(c1)C(=O)N([C@@H](C)CO)C[C@H](C)[C@@H](CN(C)C(=O)CN1CCOCC1)O2	-	.	-
O=c1oc2cc(OCc3ccc(F)cc3F)ccc2cc1-c1ccccn1	-	.	130
C=CCc1c(C)[nH]c2ccc(C)cc2c1=O	-	-	95
CNC(=O)C[C@H]1CC[C@@H]2[C@H](COc3ccc(NC(=O)Nc4ccc(Cl)cc4)cc3C(=O)N2C)O1	-	.	-
COc1ccc(NC(=O)N(C)C[C@H]2Oc3c(NS(=O)(=O)c4cccs4)cccc3C(=O)N([C@@H](C)CO)C[C@H]2C)cc1	-	.	88
COC(=O)Nc1ccc(S(=O)(=O)N2CCCC(C(=O)NC3CCCCC3)C2)cc1 (configuration not stated)	-	-	-
COCCn1c(CCc2ccccc2)n[nH]c1=S	.	-	.
O=C(c1csc(Nc2ccccc2Cl)n1)N1CCCC1	-	-	-
SMILES	Cneo AK release	Mot1-301 SUMO	C2C12 statin
C[C@@H]1CCCCO[C@@H](CN(C)S(=O)(=O)c2ccc(F)cc2)[C@@H](C)CN([C@@H](C)CO)C(=O)c2cc(NC(=O)Nc3cccc4ccccc34)ccc2O1	-	.	-
C[C@@H]1CN([C@H](C)CO)C(=O)Cc2cc(NS(=O)(=O)c3cn(C)cn3)ccc2O[C@H]1CN(C)Cc1ccc2c(c1)OCO2	-	.	-
c1ccc(CC[C@@H]2CC[C@@H](CCc3ccccc3)N2)cc1	-	-	-
CC(c1nnnn1C1CCCCC1)N(Cc1ccccc1)Cc1cccnc1 (configuration not stated)	-	278.4	-
O=C(Cc1cccs1)N/N=C/c1ccccc1	-	-	.
C/C(NCc1cccnc1)=C(\C#N)C(=O)NCc1ccccc1	-	-	104
COc1ccccc1N1CCN(C2CCCN(Cc3cccc(O)c3)C2)CC1 (configuration not stated)	-	-	-
CN1C(=O)c2cc(NC(=O)Cc3cccs3)ccc2OC[C@@H]2O[C@H](CC(=O)NCC3CC3)CC[C@H]21	-	.	-
Cc1cc(N2CCN(c3nnnn3-c3ccccc3)CC2)n2ncnc2n1	-	-	110.8
